B1: tRNA (parent)
chain: GUUCCGUUGGCGUAAUGGUAACGCGUCUCCCUCCUAAGGAGAAGACUGCGGGUUCGAGUCCCGUACGGAACG

This sample holds only a part of the variants without activity. Where only a bound is given, the exact number is not on record here.

In this data set the parent is B1. The data set is described as follows: yeast fitness relative to wild type (ratio to wild type); higher = fitter; tRNA-Arg(CCU), competitive growth, 37 C, YPD. Summed up: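 Gene amplicons from the start population and from each of six end populations were read by 100-nucleotide paired-end sequencing. Those end populations came from pooled Saccharomyces cerevisiae strains carrying tRNA-Arg(CCU) gene variants at the native locus, competed in YPD at 37°C for 24 hours. Fitness relative to wild type was worked out from changes in genotype frequencies. Genotypes needed ≥ 100 starting reads, and estimates < 0.5 were set to 0.5.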
Regarding GUUCCGUUGGCGUAAUGGUAACGCGUCUGCUUCCUAAGGAGAAGACUGCGGGUUCGAGUCCCGUACGGAACG [C29G C31U], the yeast fitness stood at 0.68. For GUUCCGUGGGCGUAAUGGUAAUGCGUCUCCCUCCUAAGGAGAAGACUGCGCGUUCGAAUCCCGUACGGAACG [U8G C22U G51C G58A], the yeast fitness was no more than 0.5. On to GUUCCGGUGGCGCAAUGGUAACGCGUCUCCCUCCUAAGGAGAAGACUGCGGGUUCGUGUCCCGUACGGAACG [U7G U13C A57U], for which the yeast fitness is no more than 0.5. Under GUUGCGUUGGCGUAAUGGUUACGCGUCUCCGUCCUAAGGAGAAGACUGCGGGUUCGAGUCCCGUUCGGAACG [C4G A20U C31G A65U] stands no more than 0.5. Turning to GUUCCGUUGGCGUAGUGGUAACGCGUCACCCUCGUAAGGAGAAGAAUGCGGGUUCGAGUCCCGUACGGGACG [A15G U28A C34G C46A A69G], the yeast fitness was no more than 0.5.

In the case of GUUCCGUUGGCGUAAUGGAAACGCGUCUCCCUCCUAAGGAGAAGAUUGCGGGUUGGAGUCCCGUACGAAACG [U19A C46U C55G G68A], the yeast fitness was no more than 0.5. Regarding GUUCCGUUGCCGUAAUGGUAACGCGUCUCCCUCCUCAGGAGAAGACUGCGGGUUUGAGUCCCGUACGGAACG [G10C A36C C55U], the yeast fitness was no more than 0.5. For GUUCCGUUGGCGUAAUGGUAACGCGUCUCCCUCCUAAGGAGUAGACUGCGGGUUCGAGUCCCGUACGCAACG [A42U G68C], the yeast fitness was found to be 0.664. For GUUCUGAUGGCGUAAUGGUAACGCGUCUCCCUACUAAGGAGAAGCCUGCGGGUUCGAGUCCCGUACGGAACG [C5U U7A C33A A45C], the yeast fitness turned out to be 0.573. GUUACGUUGGCGUAAUAGUAACGCGUCUCCCUCCUAAGGAGAAGACUGCGGGUUCGAGUGCCGUACGGAGCG [C4A G17A C60G A70G]: the yeast fitness was no more than 0.5.

With GUUCCGUUGGCGCAAUGGUAACGCGUCUCCCUCCUAAGGGGAAGACUGCGGGUUCGAGUCCGGUACGGAACG [U13C A40G C62G], the yeast fitness was no more than 0.5. Turning to GUUUCGUUGGCGUAAUGGUAACGCGUCUCCCUCCCAAGGAGAAGACUGCAGGUUCGAGUCCCGUAAGGAACG [C4U U35C G50A C66A], the yeast fitness was 0.689.

GUUACGUUGGCGUAAUGGUAACCCGUCUCCUUCGUAAGGAGAGGCCUGCGGGUUCGUGUCCCGUACGGAACG [C4A G23C C31U C34G A43G A45C A57U]: the yeast fitness was no more than 0.5. GUUGCGUUGGCGUAAUGGUAACGCGUCUCCCUCCUAAGGAGAAGACUGCGGGUUCGUGUCCCGUACGGAACG [C4G A57U]: the yeast fitness amounted to 0.757. Take GUUCCGUUGGCGUAAUGGUAACGCGUCUCCGUCCUAAGGAGUAGACUGCGGGUUCGAGUCCCGUACGGAACG [C31G A42U]: the yeast fitness is 0.983. Under GUUCCGUUGGCGUAAUGGUAACGAGUCUCCCUCCUAAGGAGGAGACUGUGGGUUCGAGGCCAGUACGGAACG [C24A A42G C49U U59G C62A] stands 0.547; under GUUCCGUUCGCGUAAUGGUAACGCGUCUCCCUCCUAAGGAGAAGACUGCGGCUUCGAGUACCGUACGGAACG [G9C G52C C60A], no more than 0.5; under GUUCCGUUGGCGUAAUGGUAACGCGUCUCCCUCCUAAGGAGAAGAAUGCGGGUUCGAGUGCUGUACGGCACG [C46A C60G C62U A69C], no more than 0.5. With GUUCCGUUGGCGUAAUGGUAACGCGUCUGCCUCCCAAGGAGAAGACUGCGGGUUCGAGUCCCGUACGGAACG [C29G U35C], the yeast fitness came to 0.522. For GUUCCGUUGGUGUAAUGGUAACGCGUCUCCCUCUUAAGGAGAAGACUACGGGUUCGAGUCCCGUACUGAACG [C11U C34U G48A G67U], the yeast fitness was no more than 0.5. On to GUUCCGUUGGCGUACUGGUAACGCGUCCCCCUCGUAAGGAGAAGACUGCGGGUUCGAGUCCCGUACGGAACG [A15C U28C C34G], for which the yeast fitness is no more than 0.5. For the variant GUUCCGUUGGCGUAAUGGUAACACGUCUCCCUCCUAACGCGACGACUGCGGGUUCGAGUCCCGUACGGAACG [G23A G38C A40C A43C], the yeast fitness is no more than 0.5. With GUUCCGUUGGCGUAAUGGUAACGGGUCUCCCUGCUAAGGAGAAGACUGCGGGUUCGAGUCCCAUACGGAACG [C24G C33G G63A], the yeast fitness was no more than 0.5. To GUUCCGUUGGCGUAAUGGUAACGCGUCUCCCGCCUAAGCAGAAGACUGCGGCUUCGAGUCCCGUACGGAACG [U32G G39C G52C] belongs 0.531; to GUUCGGUUGGCAUAAUGGUAACGCGUCUCCCUCCUAAGGAGAAGAUUACGGCUUCGAGUCCCGUACGGAACG [C5G G12A C46U G48A G52C], no more than 0.5; to GUUCCGUUGGCGUAAUGGUAACGCGUCCCCCUCCUAAGGAGAAGACUGCGGGUUCGAGUCCCUUACGGAACG [U28C G63U], 0.521. With GUUCCCUUGGCGUAUUGGUAACCCGUCUCCGUCCUAAGGACAAGACUCCGGGUUCGAGUCCCGUACGGAACG [G6C A15U G23C C31G G41C G48C], the yeast fitness stood at 0.574. To GUUCCGUUGGCGUAAUGGUAACGGGUCUCCCUCCUAAGGAGAAGACUGCGGGUUCGAGUCUCGUACGGAACG [C24G C61U] belongs 0.59; to GUUCCGUUGGCGUAAUGGUAACGCGUCUGCCUCCUAAGGAGAACUCAGCGGGUUCGAGUCCCGUACGGAACG [C29G G44C A45U U47A], no more than 0.5; to GUUCCGUGGGCGUAAUGGUAACGCGUCUCCCUCCUAAGGAGAUGACUGCGGGUUCGAGUCCCGUACGGAACG [U8G A43U], 0.66. For the variant GUUCCGUUGGCGUAAUGGUAACGCGUCUCCCUUCUAAGGACAAGACUGCGGGUUCGAGUCCCGUACGCUACG [C33U G41C G68C A69U], the yeast fitness is no more than 0.5. For GUUCCGUUGCCGUAAUGGUAACGCGUCUCCCUCCUAAGGAGAAGACUGCGGGUUCGAGUCUCGUACGGAACG [G10C C61U], the yeast fitness stood at 0.792. As for GUUACGUUGGGGUAAUGGGAACGCGUCUCCCUCCUAAGGAGAAGACUGCGGGCUCGAGUCCCGUCCGGAACG [C4A C11G U19G U53C A65C], the yeast fitness is 0.528.

With GUUCCGUUGGCGUAAUGGUGACGCGUCUCCCUCCUAAGGAGAUGCCUGCGGGUUCGAGUCCCGUACCGAACG [A20G A43U A45C G67C], the yeast fitness was no more than 0.5. For the variant GUUCCGUUGGCGUAAUGGUAACGCGUCACCCUCCUCAGGAGAAGGCUGCGGGUUCGAGUCCCGUACGGAACG [U28A A36C A45G], the yeast fitness was no more than 0.5. As to GUUCCGUUGGCGUAAUGGUAACGCGUCACCGUCCUAAGGAGUAGACUGGGGGUUCGAGUCCCGUACUGAACG [U28A C31G A42U C49G G67U], the yeast fitness is no more than 0.5.

Regarding GUUCCGUGGGCGUAAUGGUAACGCGUCUCCCUCCUAAGGAGAAGACUGCGGGUUCGAGUCCCGUACGCAACG [U8G G68C], the yeast fitness turned out to be 0.583. Under GUUCCGUUGGCGUAAUGGUAACGCGUCUCCCUCCUAAGGCGAGGACUGCGGGUUCGAGUCCCGUACGGAACG [A40C A43G] stands 0.741.

Values taken from the RNAGym collection of RNA variant scans (doi:10.1126/science.aae0568).
